Screening results (PubChem BioAssay)
In the library only some 2.8% were active in any assay of this set; here they are far more common.
NPY1 pot ag – NPY-Y1 receptor potentiators or agonists, primary screen, cell-based | activation, % at 3.6 µM | AID 1304, 2008 | NPY-Y1 expressing cells, potentiator/agonist activation | hit rate 0.37% among 220,000; in the data active means activation above about 33%, passing the limit was not always enough;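 further: cells stimulated with NPY at EC10 then isoproterenol at EC100; 0% = low agonist plus stimulus and 100% = saturating agonist plus stimulus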
Target sequence (P25929 whole entry, looked up): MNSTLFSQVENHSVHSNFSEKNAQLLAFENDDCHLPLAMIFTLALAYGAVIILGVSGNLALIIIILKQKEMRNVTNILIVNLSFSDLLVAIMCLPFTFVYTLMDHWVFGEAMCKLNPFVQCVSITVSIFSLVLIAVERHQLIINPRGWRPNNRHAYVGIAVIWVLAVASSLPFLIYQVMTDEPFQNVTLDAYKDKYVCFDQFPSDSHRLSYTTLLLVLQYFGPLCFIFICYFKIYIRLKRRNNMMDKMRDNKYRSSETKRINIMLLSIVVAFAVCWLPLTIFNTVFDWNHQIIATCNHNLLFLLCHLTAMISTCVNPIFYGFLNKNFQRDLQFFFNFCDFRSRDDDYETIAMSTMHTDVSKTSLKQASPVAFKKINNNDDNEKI
NPY-Y2 PAM-ag – NPY-Y2 potentiators or agonists, primary screen, cell-based. cells expressing NPY-Y2, potentiator/agonist read-out. activation, % at 3.6 µM. hit rate 0.45% among 220,000; in the data active means activation above about 27%;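 further: cells stimulated with NPY near EC25 plus isoproterenol at EC100; 0% = vehicle plus submaximal agonist and 100% = vehicle plus saturating agonist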
Rad51 HR inh – human RAD51 strand exchange inhibitors, primary screen, biochemical, fluorescence; DNA repair protein RAD51 homolog 1 (Homo sapiens), Q06609; hRad51 DNA strand exchange, fluorescence dequenching; inhibition, % at 10 µM; hit rate 0.085% among 200,000; AID 1385, 2008;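 active means inhibition above 40% at the single screening dose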;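 further: 0% = DMSO control wells and 100% = blanks with heterologous ssDNA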
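System: hRad51 filaments on single-stranded DNA; reagent: Fluorescein- and BHQ1-tagged 47-mer duplex; compound dosing: one concentration, 10 µM final; timing: filaments 15 min 37 °C, then compound 30 min; measured by: fluorescein emission 520 nm, excitation 485 nm; benchmarks: per-plate controls and blanks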
NPY-Y1 antag – NPY-Y1 receptor antagonists, primary screen, cell-based. Neuropeptide Y receptor type 1 (Homo sapiens), P25929. HEK293-CNG Y1 cells, membrane potential fluorescence; NPY at EC95, then isoproterenol. inhibition, % at 3.6 µM. hit rate 1% among 200,000. AID 1040, 2008;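 active means inhibition above the campaign mean inhibition of all tested compounds plus 3 SD, cut at about 20% in these data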;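 further: 0% = DMSO wells given NPY plus isoproterenol and 100% = isoproterenol alone without NPY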
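Assay system: HEK293 Y1/CNG channel cell line; Doses: single compound dose of 3.6 µM, 0.4% DMSO; Timing: dye 3 h, compound 60 min room temperature, stimulation 45 min; Technique: Membrane-potential fluorescent dye readout; Measure: % inhibition of NPY effect.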
Measles CPE – compounds protecting cells from measles virus cytopathic effect, primary screen, measles RdRp inhibitor project, single point, MLSMR library, absorbance | Measles virus-infected cells, CPE protection | protection (pct of control), % at 4 µM | hit rate 1.5% among 140,000; in the data active means protection mostly above about 24%, no sharp cut-off; inactive means mostly below about 26%
NPY-Y2 antag – NPY-Y2 receptor antagonists, primary screen, cell-based; NPY-Y2 expressing cells, antagonist mode; inhibition, % at 2.7 µM; Neuropeptide Y receptor type 2 (Homo sapiens), P49146; hit rate 0.99% among 140,000; in the data active means inhibition above about 17%;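 further: 0% = vehicle with agonist challenge and 100% = reference antagonist with challenge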
NPY-Y1 pot conf – NPY-Y1 potentiators or agonists, confirmation, cell-based; shares compounds with NPY1 pot ag; cell-based NPY-Y1 potentiator/agonist assay; activation, % at 3.6 µM; hit rate 20% among 280; in the data active means activation above about 45%;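 further: cells challenged with NPY at its EC10 plus isoproterenol stimulus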
NPY-Y2 counter – NPY-Y2 potentiators or agonists, counter-screen for NPY-Y1 potentiator project, cell-based, fluorescence | shares compounds with NPY1 pot ag | HEK293-CNG cells, membrane-potential fluorescence (FLIPR), 1536-well | activation, % at 3.6 µM | hit rate 20% among 280 | AID 1649, 2009; in the data active means activation above about 33%
NPY-Y1 agonist – NPY-Y1 direct agonists without NPY, confirmation, counter-screen for NPY-Y1 potentiator project, cell-based, fluorescence; shares compounds with NPY1 pot ag; HEK293 Y1-CNGC, membrane potential fluorescence, agonist mode; activation, % at 3.6 µM; hit rate 50% among 280; AID 1697, 2009;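 active means percent activation above the mean of DMSO-only control wells plus 3 SD of those wells, cut at about 18% in these data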;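 further: cells challenged with isoproterenol plus Ro 20-1724 with no NPY in test wells; Y1 agonism lowers isoproterenol-driven cAMP and reduces probe fluorescence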
NPY-Y2 ag – NPY-Y2 direct agonists without NPY, counter-screen for NPY-Y1 potentiator project, cell-based, fluorescence. AID 1698, 2009. shares compounds with NPY1 pot ag. activation, % at 3.6 µM. hit rate 67% among 280. HEK293 Y2-CNGC, membrane potential fluorescence, agonist mode;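 active means activation above the solvent-only control wells' mean plus 3 SD, cut at about 11% in these data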;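 further: 0% = DMSO with isoproterenol and 100% = 40 nM NPY maximal response; agonism lowers cAMP so well fluorescence drops in active wells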
CNGC counter – CNGC cAMP sensor activity inhibitors, counter-screen for NPY-Y1 potentiator/agonist project, cell-based, HEK293-CNG parental, membrane potential fluorescence, Y1 set. AID 1704, 2009. inhibition, % at 3.6 µM. hit rate 42% among 280. shares compounds with NPY1 pot ag. isoproterenol cAMP;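 active means inhibition above the mean of stimulated solvent-only control wells plus 3 SD, cut at about 22% in these data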;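 further: 0% = isoproterenol-stimulated DMSO wells and 100% = unstimulated DMSO wells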
The depositor's hits bear a star; . = not tested or not shown.

SMILES | NPY1 pot ag | NPY-Y2 PAM-ag | Rad51 HR inh | NPY-Y1 antag | Measles CPE | NPY-Y2 antag | NPY-Y1 pot conf | NPY-Y2 counter | NPY-Y1 agonist | NPY-Y2 ag | CNGC counter
CC(=O)Nc1cccc(NC(C)=C(C#N)C#N)c1 | 7 | 2 | 4 | -2 | 9 | 2 | . | . | . | . | .
CC(C)[C@H](NC(=O)Nc1cccc(Br)c1)C(=O)O | -16 | -3 | . | -2 | 28 | -2 | . | . | . | . | .
CN(C)c1ccc(N=Nc2ccccc2C(=O)OCC(=O)NC2CCCC2)cc1 | 12 | 11 | -1 | 2 | 11 | 2 | . | . | . | . | .
Cc1ccc(-c2nc(Nc3ccc(N4CCOCC4)cc3)c3ccccc3n2)cc1 | 53* | 37 | . | . | . | . | 51* | 42* | 58* | 45* | 58*
Cc1ccc(N2C(=S)NC3c4cc(Cl)ccc4OC2(C)C3C(=O)N(C)C)cc1 (centres undefined) | 35* | 26 | . | -6 | . | . | 74* | 44* | 51* | 47* | 51*
COc1ccc(C(=O)C2CCCN(C(=O)c3noc4c3CCCC4)C2)c(C)c1 (centres undefined) | -18 | -12 | -14 | 7 | . | . | . | . | . | . | .
CCN(CC)S(=O)(=O)c1ccc(NC(=O)c2cccs2)cc1 | 86* | -17 | . | 1 | . | . | -6 | -2 | -8 | 3 | 6
Cc1cccc(N2C(=S)NC3c4cc(Cl)ccc4OC2(C)C3C(=O)N(C)C)c1 (centres undefined) | 42* | 14 | . | -4 | . | . | 59* | 32 | 44* | 33* | 47*
CCN(Cc1ccncc1)C(=O)CCc1nnc(CCc2ccc(OC)cc2)o1 | 14 | 6 | 2 | 3 | . | . | . | . | . | . | .
CCOc1cc(/C=C/C(=O)O)ccc1OCc1ccccc1 | 0 | 12 | -18 | -1 | . | . | . | . | . | . | .
CC1CCN(CC(O)COC2CC(C)CCC2C(C)C)CC1 (centres undefined) | 41* | -4 | -9 | 10 | . | . | 4 | 5 | -7 | 16* | -9
O=S(=O)(Nc1cccc(-c2nnco2)c1)c1ccc(Cl)cc1 | 21 | 16 | 10 | . | . | . | . | . | . | . | .
CCc1cc(-c2n[nH]c(=S)n2N)n(C)n1 | -9 | -13 | 6 | 5 | 21 | 1 | . | . | . | . | .
COc1cccc(-n2nc(C(=O)O)c3ccccc3c2=O)c1 | 5 | -9 | 14 | 6 | 45 | -1 | . | . | . | . | .
COc1ccc(CNC(=O)c2c(O)c3cccc4c3n(c2=O)CCC4)cc1OC | 35* | -16 | 3 | 1 | 15 | 2 | -8 | 0 | -3 | 3 | -1
COc1cccc(C(=O)NC(=O)Nc2cc(C)[nH]n2)c1 | 76* | -11 | 12 | . | . | . | -6 | -5 | -4 | 4 | -2
Cn1cc([N+](=O)[O-])c(C(=O)Nc2ccc(C3CCCCC3)cc2)n1 | 37* | 22 | 16 | -10 | . | . | 36 | 19 | 19* | 17* | 15
